# From PMC9291822 (British Journal of Clinical Pharmacology, 2021)
# “And” between values parts separate entries of the source, which are not always exact repeats. Equal values may be shown once. “Also recorded” adds a separate entry of the source. Read-outs that look alike come from different tables or passages of the source.
# How the values were obtained:
# [1] = assay type: in vivo, human
# Outline: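 Adults aged 18–75 with hepatic impairment (Child–Pugh A/B/C, also reclassified by NCI Organ Dysfunction Working Group criteria) or normal function, matched on age, weight and sex. Overnight fast (≥10 h), single oral 200 mg (2 × 100 mg tablets), fasting ≥4 h post-dose. Plasma sampled predose to 72 h; parent and metabolite measured by validated LC-MS/MS (LLOQ ~1.00 ng/mL). Noncompartmental analysis; GM ratios vs normal with 90% CIs.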
# [2] = test system: plasma protein; conditions: cited from earlier work
# [3] = repeated administration of 400-mg BID tablets; cited from earlier work
# [4] = Safety assessments and adverse events after single-dose capmatinib; assay type: in vivo, human; conditions: for AEs, any primary system organ class: regardless of study drug relationship
# Outline: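 Single oral 200 mg dose; participants confined from day −1 to day 4. Haematology, chemistry, coagulation and urinalysis at screening, baseline, days 1–2 and end of treatment; vital signs on days 1–3. Triplicate 12-lead ECGs. AEs/SAEs recorded with severity and relatedness, graded per CTCAE v4.03. Phone follow-up at 30 days post-dose.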
# [5] = test system: human plasma proteins; experiment: Plasma protein binding by ultrafiltration, 3 h postdose samples; assay type: in vitro ADME
# [6] = test system: MET; conditions: MET inhibitor; cited from earlier work
# [7] = healthy participants, cited from earlier work
# [8] = single oral dose 200 mg, mild, Child–Pugh A (n = 6)
# [9] = single oral dose 200 mg, moderate, Child–Pugh B (n = 8)
# [10] = single oral dose 200 mg, normal (n = 9)
# [11] = single oral dose 200 mg, severe, Child–Pugh C (n = 6)
compound,measurement,setting,value
CNC(=O)c1ccc(-c2cnc3ncc(Cc4ccc5ncccc5c4)n3n2)cc1F [capmatinib],"increase in GM AUCinf, AUClast and Cmax vs. normal group","[1]; NCI classification, both mild and moderate groups",26–46%
same,increase in GM AUCinf vs. normal group,"[1]; NCI classification, mild group",26%
same,increase in GM AUClast vs. normal group,"[1]; NCI classification, mild group",27%
same,increase in GM Cmax vs. normal group,"[1]; NCI classification, mild group",35%
same,increase in GM Cmax vs. normal group,"[1]; NCI classification, moderate group",46%
same,AUC(0-inf),"[1]; human, plasma, po, 200 mg, AUCinf, GM, single oral dose 200 mg, normal (n = 9)",6240 ng·h/mL
same,AUC(0-t),"[1]; human, plasma, po, 200 mg, AUClast, GM, single oral dose 200 mg, normal (n = 9)",6190 ng·h/mL
same,Cmax,"[1]; human, plasma, po, 200 mg, Cmax, GM, single oral dose 200 mg, normal (n = 9)",1740 ng/mL
same,Vd/F,"[1]; human, plasma, po, 200 mg, Vz/F, GM, single oral dose 200 mg, normal (n = 9)",483 L
same,half-life,"[1]; human, plasma, po, 200 mg, t½, GM, single oral dose 200 mg, normal (n = 9)",624 min
same,"GM exposures vs. normal group, interim PK analysis","[1]; mild and moderate groups, end of stage 1",< 3 fold
same,GM Vz/F lower vs. normal group,[1]; mild group,32.9%
same,GM t½ shorter vs. normal group,[1]; mild group,48.4%
same,decrease in GM AUCinf vs. normal group,[1]; mild group,23.3%
same,decrease in GM Cmax vs. normal group,[1]; mild group,27.6%
same,increase in GM CL/F vs. normal group,[1]; mild group,30.6%
same,"decrease in GM AUCinf,u vs. normal group","[1]; mild group, unbound",19.3%
same,"decrease in GM AUClast,u vs. normal group","[1]; mild group, unbound",19.6%
same,"decrease in GM Cmax,u vs. normal group","[1]; mild group, unbound",23.9%
same,GM Vz/F lower vs. normal group,[1]; moderate group,39.5%
same,GM t½ shorter vs. normal group,[1]; moderate group,44.5%
same,decrease in GM AUCinf vs. normal group,[1]; moderate group,8.6%
same,decrease in GM Cmax vs. normal group,[1]; moderate group,17.2%
same,increase in GM CL/F vs. normal group,[1]; moderate group,9.7%
same,"GM Cmax,u, AUClast,u and AUCinf,u vs. normal group","[1]; moderate group, unbound",similar
same,GM Vz/F lower vs. normal group,[1]; severe group,53.0%
same,GM t½ shorter vs. normal group,[1]; severe group,41.5%
same,change in GM Cmax vs. normal group,[1]; severe group,remained unchanged; also recorded: remained similar
same,decrease in GM CL/F vs. normal group,[1]; severe group,19.1%
same,increase in GM AUCinf vs. normal group,[1]; severe group,24%
same,"increase in GM AUCinf,u vs. normal group","[1]; severe group, unbound",78%
same,"increase in GM AUClast,u vs. normal group","[1]; severe group, unbound",78%
same,"increase in GM Cmax,u vs. normal group","[1]; severe group, unbound",46%
same,"CL/F, GM",[1]; [8],41.8 L/h
same,"CL/F, mean (SD)",[1]; [8],42.6 (9.23) L/h
same,"CL/F, GM",[1]; [9],35.1 L/h
same,"CL/F, mean (SD)",[1]; [9],36.6 (11.4) L/h
same,"CL/F, GM",[1]; [10],32.0 L/h
same,"CL/F, mean (SD)",[1]; [10],36.1 (19.1) L/h
same,"CL/F, GM",[1]; [11],25.9 L/h
same,"CL/F, mean (SD)",[1]; [11],28.2 (11.7) L/h
same,bound to plasma protein,[2],96%
same,steady state GM accumulation ratio,[3],1.4
same,"AEs, any primary system organ class, maximum Grade 1",[4]; all participants (N = 31),5 (16.1) n (%)
same,"AEs, any primary system organ class, maximum Grade 2",[4]; all participants (N = 31),1 (3.2) n (%)
same,Diarrhoea,[4]; all participants (N = 31),1 (3.2) n (%)
same,Dizziness,[4]; all participants (N = 31),1 (3.2) n (%)
same,Ear and labyrinth disorders,[4]; all participants (N = 31),1 (3.2) n (%)
same,Flatulence,[4]; all participants (N = 31),1 (3.2) n (%)
same,Gastrointestinal disorders,[4]; all participants (N = 31),3 (9.7) n (%)
same,General disorders and administration site conditions,[4]; all participants (N = 31),1 (3.2) n (%)
same,Headache,[4]; all participants (N = 31),2 (6.5) n (%)
same,Hypoglycaemia,[4]; all participants (N = 31),1 (3.2) n (%)
same,Medical device site dermatitis,[4]; all participants (N = 31),1 (3.2) n (%)
same,Metabolism and nutrition disorders,[4]; all participants (N = 31),1 (3.2) n (%)
same,Nausea,[4]; all participants (N = 31),2 (6.5) n (%)
same,Nervous system disorders,[4]; all participants (N = 31),2 (6.5) n (%)
same,Vertigo,[4]; all participants (N = 31),1 (3.2) n (%)
same,participants with AEs suspected to be capmatinib related,[4]; all participants (N = 31),9.7%
same,severity of AEs suspected to be capmatinib related,[4]; all participants (N = 31),grade 1
same,deaths and SAEs,[4]; during study treatment and 30-day follow-up,No deaths and SAEs
same,"AEs, any primary system organ class, maximum Grade 1",[4]; mild (n = 7),2 (28.6) n (%)
same,"AEs, any primary system organ class, maximum Grade 2",[4]; mild (n = 7),1 (14.3) n (%)
same,Diarrhoea,[4]; mild (n = 7),0 n (%)
same,Dizziness,[4]; mild (n = 7),0 n (%)
same,Ear and labyrinth disorders,[4]; mild (n = 7),1 (14.3) n (%)
same,Flatulence,[4]; mild (n = 7),0 n (%)
same,Gastrointestinal disorders,[4]; mild (n = 7),0 n (%)
same,General disorders and administration site conditions,[4]; mild (n = 7),1 (14.3) n (%)
same,Headache,[4]; mild (n = 7),1 (14.3) n (%)
same,Hypoglycaemia,[4]; mild (n = 7),1 (14.3) n (%)
same,Medical device site dermatitis,[4]; mild (n = 7),1 (14.3) n (%)
same,Metabolism and nutrition disorders,[4]; mild (n = 7),1 (14.3) n (%)
same,Nausea,[4]; mild (n = 7),0 n (%)
same,Nervous system disorders,[4]; mild (n = 7),1 (14.3) n (%)
same,Vertigo,[4]; mild (n = 7),1 (14.3) n (%)
same,"AEs, any primary system organ class, maximum Grade 1",[4]; moderate (n = 8),2 (25.0) n (%)
same,"AEs, any primary system organ class, maximum Grade 2",[4]; moderate (n = 8),0 n (%)
same,Diarrhoea,[4]; moderate (n = 8),0 n (%)
same,Dizziness,[4]; moderate (n = 8),1 (12.5) n (%)
same,Ear and labyrinth disorders,[4]; moderate (n = 8),0 n (%)
same,Flatulence,[4]; moderate (n = 8),0 n (%)
same,Gastrointestinal disorders,[4]; moderate (n = 8),2 (25.0) n (%)
same,General disorders and administration site conditions,[4]; moderate (n = 8),0 n (%)
same,Headache,[4]; moderate (n = 8),1 (12.5) n (%)
same,Hypoglycaemia,[4]; moderate (n = 8),0 n (%)
same,Medical device site dermatitis,[4]; moderate (n = 8),0 n (%)
same,Metabolism and nutrition disorders,[4]; moderate (n = 8),0 n (%)
same,Nausea,[4]; moderate (n = 8),2 (25.0) n (%)
same,Nervous system disorders,[4]; moderate (n = 8),1 (12.5) n (%)
same,Vertigo,[4]; moderate (n = 8),0 n (%)
same,"AEs, any primary system organ class, maximum Grade 1",[4]; normal (n = 10),0 n (%)
same,"AEs, any primary system organ class, maximum Grade 2",[4]; normal (n = 10),0 n (%)
same,Diarrhoea,[4]; normal (n = 10),0 n (%)
same,Dizziness,[4]; normal (n = 10),0 n (%)
same,Ear and labyrinth disorders,[4]; normal (n = 10),0 n (%)
same,Flatulence,[4]; normal (n = 10),0 n (%)
same,Gastrointestinal disorders,[4]; normal (n = 10),0 n (%)
same,General disorders and administration site conditions,[4]; normal (n = 10),0 n (%)
same,Headache,[4]; normal (n = 10),0 n (%)
same,Hypoglycaemia,[4]; normal (n = 10),0 n (%)
same,Medical device site dermatitis,[4]; normal (n = 10),0 n (%)
same,Metabolism and nutrition disorders,[4]; normal (n = 10),0 n (%)
same,Nausea,[4]; normal (n = 10),0 n (%)
same,Nervous system disorders,[4]; normal (n = 10),0 n (%)
same,Vertigo,[4]; normal (n = 10),0 n (%)
same,"AEs, any primary system organ class",[4]; all participants (N = 31),6 n (%) and 6 (19.4) n (%)
same,"AEs, any primary system organ class",[4]; mild (n = 7),3 (42.9) n (%)
same,"AEs, any primary system organ class",[4]; moderate (n = 8),2 (25.0) n (%)
same,"AEs, any primary system organ class",[4]; normal (n = 10),0 n (%)
same,"AEs, any primary system organ class",[4]; severe (n = 6),1 (16.7) n (%)
same,"AEs, any primary system organ class, maximum Grade 1",[4]; severe (n = 6),1 (16.7) n (%)
same,"AEs, any primary system organ class, maximum Grade 2",[4]; severe (n = 6),0 n (%)
same,Diarrhoea,[4]; severe (n = 6),1 (16.7) n (%)
same,Dizziness,[4]; severe (n = 6),0 n (%)
same,Ear and labyrinth disorders,[4]; severe (n = 6),0 n (%)
same,Flatulence,[4]; severe (n = 6),1 (16.7) n (%)
same,Gastrointestinal disorders,[4]; severe (n = 6),1 (16.7) n (%)
same,General disorders and administration site conditions,[4]; severe (n = 6),0 n (%)
same,Headache,[4]; severe (n = 6),0 n (%)
same,Hypoglycaemia,[4]; severe (n = 6),0 n (%)
same,Medical device site dermatitis,[4]; severe (n = 6),0 n (%)
same,Metabolism and nutrition disorders,[4]; severe (n = 6),0 n (%)
same,Nausea,[4]; severe (n = 6),0 n (%)
same,Nervous system disorders,[4]; severe (n = 6),0 n (%)
same,Vertigo,[4]; severe (n = 6),0 n (%)
same,tolerability,"[4]; single dose, mild, moderate, severe hepatic impairment and normal hepatic function",well tolerated
same,"changes in chemistry parameters, QTcF or other ECG parameters",[4]; single oral dose 200 mg,No clinically relevant changes
same,changes in haematological parameters,[4]; single oral dose 200 mg,Minimal changes
same,bound to human plasma proteins,"[5]; 3 hours postdose samples, across all participants",96.7%
same,GM unbound fraction higher vs. normal group,[5]; severe group,~ 44.8%
same,IC50,[6],0.6 nM
same,tolerability,"[7]; single dose of 600 mg, tablet formulation",tolerated
same,PK dose linearity,"[7]; tablets, single dose of 200–600 mg",linear
